Article PMC5199614 (Journal of bone and mineral research : the official journal …, 2016)

Tests used:
[1] = humans, cited from earlier work
[2] = tested on: renal proximal tubule cells; type: in vivo, mouse; settings: 5 minutes (NS^TMR) or 5 or 60 minutes after iv injection
human PTHR1 = biological target: T1, human PTHR1 (Homo sapiens, UniProt Q03431); test: cAMP signaling; type: cell-based; settings: GP-2.3 cells; for Emax (cAMP-dependent luminescence): vehicle 1.3 ± 0.1, means ±SEM of 10 experiments
T1 sequence (Q03431 27-593): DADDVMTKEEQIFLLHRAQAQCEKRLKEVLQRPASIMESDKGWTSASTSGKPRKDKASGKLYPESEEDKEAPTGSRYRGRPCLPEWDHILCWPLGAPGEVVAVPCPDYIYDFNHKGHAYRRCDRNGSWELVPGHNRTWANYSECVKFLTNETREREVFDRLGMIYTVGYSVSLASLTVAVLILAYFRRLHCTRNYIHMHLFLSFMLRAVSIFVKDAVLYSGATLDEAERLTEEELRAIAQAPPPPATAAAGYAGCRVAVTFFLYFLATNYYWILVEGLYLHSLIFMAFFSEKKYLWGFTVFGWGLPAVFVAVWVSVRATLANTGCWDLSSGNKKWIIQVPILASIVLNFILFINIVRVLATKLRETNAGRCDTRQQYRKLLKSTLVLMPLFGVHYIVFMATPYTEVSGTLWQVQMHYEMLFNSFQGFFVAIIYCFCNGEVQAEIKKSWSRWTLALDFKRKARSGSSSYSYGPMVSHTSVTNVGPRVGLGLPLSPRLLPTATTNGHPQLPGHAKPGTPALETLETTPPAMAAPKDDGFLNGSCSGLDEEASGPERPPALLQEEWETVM

[3] = tested on: PTHR1-expressing GP-2.3 cells; test: Confocal microscopy of ligand internalization in GP-2.3 and GS-22A cells; type: cell-based, human; settings: 100 nM; for ligand localization in GP-2.3 cells: 15 minutes at 21°C, confocal TMR fluorescence; for TMR fluorescence in parental GS-22A cells (not transfected with PTHR1): confocal microscopy
How it was run: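 GP-2.3 cells (HEK-293 with stable human PTHR1 and glosensor) and parental GS-22A cells (glosensor only) were grown on coverslips to ~75% confluence. Cells were exposed to TMR-ligand at 100 nM in HBB for 15 min at 21°C, or for 30 min at 4°C to block internalization. They were then rinsed thrice, fixed in 4% formalin for 5 min and mounted with DAPI. Confocal imaging used 405/559 nm excitation.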

C57BL/6J mice [4] = test: Blood ionized calcium after iv injection in mice; type: in vivo, mouse; settings: iv 50 nmol/kg; for peak blood Ca^2+ increase above pre-injection (t = 0) level: n = 6 per group
C57BL/6J mice [5] = test: Plasma Pi after iv injection in mice; type: in vivo, mouse; settings: iv 50 nmol/kg; for time of Pi nadir: after injection; for decline of blood phosphate (Pi) at the nadir: n = 6 per group
C57BL/6J mice [6] = test: Blood 1,25; type: in vivo, mouse; settings: iv 50 nmol/kg; for blood 1,25(OH)2D relative to vehicle-injected mice: 2 hours after injection
[7] = Persistence of injected ligand in mouse blood and urine; settings: mice, iv 50 nmol/kg, 1 μL plasma in PBS, n = 6
C57BL/6J mice [8] = test: Urinary fractional excretion of Ca and Pi after iv injection in mice; type: in vivo, mouse; settings: iv 50 nmol/kg, spot urine

Row | Substance | immunostained phosphorylated PKA substrate in kidney sections [2] | Emax (cAMP-dependent luminescence) (human PTHR1) [cps × 10^−3] | ligand localization in GP-2.3 cells [3] | TMR fluorescence in parental GS-22A cells (not transfected with PTHR1) [3] | peak blood Ca^2+ increase above pre-injection (t = 0) level (C57BL/6J mice [4]) | time of return of blood Ca^2+ to baseline (C57BL/6J mice [4]; post-injection) [h] | time of Pi nadir (C57BL/6J mice [5]) [h] | decline of blood phosphate (Pi) at the nadir (C57BL/6J mice [5]) [%] | blood 1,25(OH)2D relative to vehicle-injected mice (C57BL/6J mice [6]) | also measured
1 | PTH(1-34) |  |  |  |  |  |  |  |  |  | half-time (t1/2) of disappearance from the circulation ([1]; injected intravenously): 10 ± 0.5 min; half-time ([1]; subcutaneous injection): about 1 hour
2 | PTH(1-84) |  |  |  |  |  |  |  |  |  | serum half-time ([1]; injected subcutaneously): about 2.5 hours
3 | TMR-NNGEDHSQITKV [NS^TMR, reference compound] | little or no green fluorescence |  |  |  |  |  |  |  |  | 
4 | [Lys^13(TMR), Cys^35]PTH(1-35) [PTH^TMR] | clear staining for pPKA substrate | 184 ± 12 | located predominantly in internalized vesicles | No such TMR fluorescence was observed | ~ 8% | ≤ 24 | 1 | 27 | about threefold | time of return of Pi to baseline (C57BL/6J mice [5]): ≤ 4 h; last time point at which plasma TMR fluorescence was detected [7]: 2 h
5 | [Lys^13(tetramethyl rhodamine {TMR}), Cys^35(PEG-20,000 Da)]PTH(1-35) [PEG-PTH^TMR] | at least comparable to that observed with the PTH^TMR ligand | 178 ± 14 | located predominantly in internalized vesicles | No such TMR fluorescence was observed | ~ 21% | 96 | 2 | 42 | about threefold | potency (EC50) relative to PTH(1-34) and PTH^TMR (human PTHR1; cAMP): about three- to fivefold weaker; time of peak blood Ca^2+ (C57BL/6J mice [4]; post-injection): 24 h; duration of effects on urinary fractional excretion of Ca and Pi (C57BL/6J mice [8]): up to 24 hours; blood 1,25(OH)2D (C57BL/6J mice [6]; 24 hours after injection): marked increases
